Active and inactive are the calls of the source. No cut-off for these calls is given here.
Key:
Type in all cases: functional
Staphylococcus aureus = test: Antimicrobial activity against Staphylococcus aureus after 18 to 20 hrs at 37degC by disc diffusion method
Outline: (§1)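 Agar diffusion disc assay: bacterial inoculum of 1 × 10⁸ bacteria/mL spread on Mueller Hinton agar. 6 mm filter paper discs loaded with sample dissolved in DMSO. Chloramphenicol at 10 mcg/disc served as control. Plates incubated 18–20 h at 37 °C. Read-out was the zone of inhibition in mm.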

Aspergillus niger = test: Antimicrobial activity against Aspergillus niger after 18 to 20 hrs at 37degC by disc diffusion method
Outline: (§2)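 Fungal inoculum of 1 × 10⁶/mL spread on potato dextrose agar. 6 mm filter paper discs received sample dissolved in DMSO. Nystatin at 100 U/disc was the antifungal control. Plates incubated 18–20 h at 37 °C, then the zone of inhibition was measured in mm.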

Pseudomonas aeruginosa = test: Antimicrobial activity against Pseudomonas aeruginosa after 18 to 20 hrs at 37degC by disc diffusion method; outline: as §1
Bacillus subtilis = test: Antimicrobial activity against Bacillus subtilis after 18 to 20 hrs at 37degC by disc diffusion method; outline: as §1
Escherichia coli = test: Antimicrobial activity against Escherichia coli after 18 to 20 hrs at 37degC by disc diffusion method; outline: as §1
Candida albicans = test: Antimicrobial activity against Candida albicans after 18 to 20 hrs at 37degC by disc diffusion method; outline: as §2

| Molecule | diameter of the inhibition zone (DIZ) (Staphylococcus aureus) | diameter of the inhibition zone (DIZ) (Aspergillus niger) | diameter of the inhibition zone (DIZ) (Pseudomonas aeruginosa) | diameter of the inhibition zone (DIZ) (Bacillus subtilis) | diameter of the inhibition zone (DIZ) (Escherichia coli) | diameter of the inhibition zone (DIZ) (Candida albicans) | inhibition zone (IZ) (Aspergillus niger) |
| --- | --- | --- | --- | --- | --- | --- | --- |
| COc1c(F)c(F)cc2c(=O)c(-c3nnc(Nc4ccccc4C)o3)cn(C3CC3)c12 | inactive | inactive | inactive | inactive | inactive | inactive |  |
| NYSTATIN |  |  |  |  |  |  | 21.1 mm |
| COc1c(F)c(F)cc2c(=O)c(-c3nnc(Nc4cccc(C)c4)s3)cn(C3CC3)c12 | inactive | inactive | 27.1 mm | inactive | 23.8 mm | inactive |  |
| COc1c(F)c(F)cc2c(=O)c(-c3n[nH]c(=S)n3-c3ccccc3)cn(C3CC3)c12 | 21 mm | 19.9 mm | inactive | inactive | inactive | inactive |  |
| COc1c(F)c(F)cc2c(=O)c(-c3n[nH]c(=S)n3-c3cccc(C)c3)cn(C3CC3)c12 | 19.8 mm | 21.8 mm | inactive | inactive | inactive | inactive |  |
| COc1ccc(-n2c(-c3cn(C4CC4)c4c(OC)c(F)c(F)cc4c3=O)n[nH]c2=S)cc1 | 23.4 mm | 21.6 mm | inactive | inactive | inactive | inactive |  |
| COc1c(F)c(F)cc2c(=O)c(C(=O)NNC(=S)Nc3cccc(C)c3)cn(C3CC3)c12 | inactive | inactive | inactive | inactive | inactive | inactive |  |
| COc1c(F)c(F)cc2c(=O)c(-c3n[nH]c(=S)n3-c3ccc(Cl)cc3)cn(C3CC3)c12 | 22.2 mm | 21.5 mm | inactive | inactive | inactive | inactive |  |
| COc1c(F)c(F)cc2c(=O)c(-c3nnc(Nc4ccccc4)o3)cn(C3CC3)c12 | 18.8 mm | 14.7 mm |  | 25.4 mm | inactive |  |  |
| O=C(N[C@H](CO)[C@H](O)c1ccc([N+](=O)[O-])cc1)C(Cl)Cl [CHLORAMPHENICOL] | 32.8 mm |  | 24.68 mm | 30.11 mm | 29.14 mm |  |  |
| COc1ccc(Nc2nnc(-c3cn(C4CC4)c4c(OC)c(F)c(F)cc4c3=O)s2)cc1 | inactive | inactive | inactive | inactive | inactive | inactive |  |
| COc1c(F)c(F)cc2c(=O)c(-c3n[nH]c(=S)n3-c3ccccc3C)cn(C3CC3)c12 | 21.2 mm | 20.8 mm | inactive | inactive | inactive | inactive |  |
| COc1c(F)c(F)cc2c(=O)c(-c3nnc(Nc4ccccc4)s3)cn(C3CC3)c12 | 17 mm | 26.1 mm | 22 mm | 27 mm | 24 mm | 16.3 mm |  |
| COc1c(F)c(F)cc2c(=O)c(C(=O)NNC(=S)Nc3ccccc3C)cn(C3CC3)c12 | 17.2 mm | 18 mm | 20.1 mm | 20.1 mm | 18.5 mm |  |  |
| COc1c(F)c(F)cc2c(=O)c(C(=O)NNC(=S)Nc3ccc(Cl)cc3)cn(C3CC3)c12 | 15.9 mm | inactive | 22.6 mm | 15.1 mm | 15 mm | inactive |  |
| COc1c(F)c(F)cc2c(=O)c(-c3nnc(Nc4ccc(Cl)cc4)o3)cn(C3CC3)c12 | 21.06 mm |  | 26.1 mm | 24.6 mm | inactive | 22.5 mm |  |
| COc1c(F)c(F)cc2c(=O)c(-c3nnc(Nc4cccc(C)c4)o3)cn(C3CC3)c12 | inactive | inactive | inactive | 21 mm | inactive | inactive |  |
| COc1ccc(Nc2nnc(-c3cn(C4CC4)c4c(OC)c(F)c(F)cc4c3=O)o2)cc1 | 28 mm | 28.1 mm |  | 26.7 mm | inactive | 25.3 mm |  |
| COc1c(F)c(F)cc2c(=O)c(-c3nnc(Nc4ccc(Cl)cc4)s3)cn(C3CC3)c12 | 21 mm | inactive | inactive | 28 mm | inactive | 22 mm |  |
| COc1c(F)c(F)cc2c(=O)c(C(=O)NNC(=S)Nc3ccccc3)cn(C3CC3)c12 | 23.9 mm | inactive | 24.2 mm | 24.1 mm | 24.1 mm | 14.2 mm |  |
| COc1c(F)c(F)cc2c(=O)c(-c3nnc(Nc4ccccc4C)s3)cn(C3CC3)c12 | inactive | inactive | inactive | inactive | inactive | inactive |  |
| COc1ccc(NC(=S)NNC(=O)c2cn(C3CC3)c3c(OC)c(F)c(F)cc3c2=O)cc1 | 14.3 mm | inactive | 22.8 mm | 15.3 mm | 16.6 mm | inactive |  |

Source: ChEMBL document CHEMBL1287793, “Green synthesis and biological evaluation of some novel azoles as antimicrobial agents” (2010)
